# Experimental data reported in paper PMC5901702 (Journal of biomolecular screening, 2012).
# Columns and labels:
# [1] = target: T1, bovine trypsin (Bos taurus, UniProt P00760); assay: Target specificity: trypsin activity with a-factor–based peptide; assay type: biochemical; details: 100 µM compound; relative to DMSO control = 100%
# T1 sequence (P00760 24-246): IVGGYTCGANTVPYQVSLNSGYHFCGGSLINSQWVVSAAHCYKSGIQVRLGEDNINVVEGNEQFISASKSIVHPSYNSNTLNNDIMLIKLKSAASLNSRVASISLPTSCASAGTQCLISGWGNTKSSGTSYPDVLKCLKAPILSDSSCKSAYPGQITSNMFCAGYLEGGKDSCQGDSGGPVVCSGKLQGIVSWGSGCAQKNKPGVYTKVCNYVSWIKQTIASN
# Method in brief: (§1)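 Single-dose specificity assay with a-factor–based fluorogenic peptide (50 µM) in 0.1 M KPi pH 7.6. Ste23p was used at 10 µg/mL and 30 °C; trypsin and pronase E at 0.5 µg/mL each under the 37 °C HTS conditions. Enzymes were preincubated 10 min with 100 µM compound. Triplicate rates were normalized by trypsin/pronase full digestion and given relative to DMSO control (100%).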
# [2] = test system: pronase E; assay: Target specificity: pronase E activity with a-factor–based peptide; assay type: biochemical; details: 100 µM compound; relative to DMSO control = 100%
# Method in brief: as §1
# [3] = target: T2, yeast Rce1p (Saccharomyces cerevisiae, UniProt Q03530); assay: Target specificity: Rce1p activity; assay type: biochemical; details: 100 µM compound; relative to DMSO control = 100%
# T2 sequence (Q03530 1-315): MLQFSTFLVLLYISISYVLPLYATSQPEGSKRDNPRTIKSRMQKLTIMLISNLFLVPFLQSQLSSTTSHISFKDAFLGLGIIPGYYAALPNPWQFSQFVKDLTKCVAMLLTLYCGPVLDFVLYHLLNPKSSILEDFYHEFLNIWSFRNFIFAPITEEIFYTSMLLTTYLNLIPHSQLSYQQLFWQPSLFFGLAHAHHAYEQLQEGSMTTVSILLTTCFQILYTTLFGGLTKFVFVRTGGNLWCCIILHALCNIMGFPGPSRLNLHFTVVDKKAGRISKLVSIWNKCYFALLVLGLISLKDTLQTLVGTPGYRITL
# Method in brief: (§2)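 Yeast-derived microsomes (250 µg/mL) enriched for Rce1p or Ste24p were preincubated 10 min with 100 µM compound. They were assayed with an internally quenched fluorogenic farnesylated K-Ras C-terminus–based peptide, read at 320/420 nm ex/em. Rates were in triplicate, normalized by trypsin/pronase complete digestion, and expressed relative to DMSO control (100%).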
# [4] = target: T3, yeast Ste24p (Saccharomyces cerevisiae, UniProt P47154); assay: Target specificity: Ste24p activity; assay type: biochemical; details: 100 µM compound; relative to DMSO control = 100%
# T3 sequence (P47154 1-453): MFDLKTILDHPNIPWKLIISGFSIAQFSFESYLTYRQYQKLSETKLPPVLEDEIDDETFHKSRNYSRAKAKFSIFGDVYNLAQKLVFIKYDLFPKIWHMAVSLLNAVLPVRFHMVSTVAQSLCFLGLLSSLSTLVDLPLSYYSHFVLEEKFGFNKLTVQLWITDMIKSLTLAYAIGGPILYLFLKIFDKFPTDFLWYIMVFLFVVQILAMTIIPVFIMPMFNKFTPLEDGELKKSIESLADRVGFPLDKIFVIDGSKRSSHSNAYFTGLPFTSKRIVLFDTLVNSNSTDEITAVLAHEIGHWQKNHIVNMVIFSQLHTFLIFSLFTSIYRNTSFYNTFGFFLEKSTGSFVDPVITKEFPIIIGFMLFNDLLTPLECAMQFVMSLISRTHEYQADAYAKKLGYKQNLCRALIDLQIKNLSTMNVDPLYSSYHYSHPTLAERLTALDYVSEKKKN
# Method in brief: as §2
# [5] = target: T4, rat IDE (Rattus norvegicus, UniProt P35559); assay: Kinetic analysis of rat IDE in presence of activator; assay type: biochemical; details: compound 100 µM; 0.1 M KPi pH 7.6; DMSO control 154.8 ± 12.26
# T4 sequence (P35559 1-1019): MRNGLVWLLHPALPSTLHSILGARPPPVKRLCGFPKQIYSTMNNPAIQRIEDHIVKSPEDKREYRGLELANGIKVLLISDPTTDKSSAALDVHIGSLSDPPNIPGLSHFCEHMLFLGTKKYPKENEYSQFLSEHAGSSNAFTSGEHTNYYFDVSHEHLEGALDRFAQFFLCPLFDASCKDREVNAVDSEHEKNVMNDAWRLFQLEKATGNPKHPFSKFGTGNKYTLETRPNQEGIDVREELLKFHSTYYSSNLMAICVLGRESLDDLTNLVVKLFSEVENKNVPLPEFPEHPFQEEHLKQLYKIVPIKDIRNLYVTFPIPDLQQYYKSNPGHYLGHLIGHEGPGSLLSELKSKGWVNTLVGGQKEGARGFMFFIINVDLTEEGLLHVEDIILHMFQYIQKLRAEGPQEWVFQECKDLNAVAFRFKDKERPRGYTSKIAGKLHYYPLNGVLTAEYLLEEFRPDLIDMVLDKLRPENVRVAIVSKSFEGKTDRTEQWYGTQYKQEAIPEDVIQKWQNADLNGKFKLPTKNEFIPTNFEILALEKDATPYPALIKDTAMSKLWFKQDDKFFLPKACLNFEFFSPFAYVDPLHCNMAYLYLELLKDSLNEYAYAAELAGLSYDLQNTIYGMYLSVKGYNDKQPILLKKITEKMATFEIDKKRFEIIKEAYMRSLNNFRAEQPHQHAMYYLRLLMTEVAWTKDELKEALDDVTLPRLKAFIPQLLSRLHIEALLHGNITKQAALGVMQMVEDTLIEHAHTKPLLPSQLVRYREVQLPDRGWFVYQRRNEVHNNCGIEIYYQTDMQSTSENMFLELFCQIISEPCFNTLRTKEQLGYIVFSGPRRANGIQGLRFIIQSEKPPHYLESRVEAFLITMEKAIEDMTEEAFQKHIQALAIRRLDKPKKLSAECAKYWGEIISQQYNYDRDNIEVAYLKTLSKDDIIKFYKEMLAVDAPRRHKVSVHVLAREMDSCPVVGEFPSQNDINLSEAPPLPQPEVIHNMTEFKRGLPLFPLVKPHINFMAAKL
# [6] = target: T4, rat IDE; assay: Insulin competition with a-factor–based substrate on rat IDE; assay type: biochemical; details: 100 µM compound; […] (IC50) insulin; 0.1 M KPi
# [7] = target: T4, rat IDE; assay: Native PAGE mobility shift of rat IDE; assay type: binding; details: 100 µM compound; 60 min at 37 °C
# Method in brief: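 Rat IDE was preincubated 60 min at 37 °C with compound (100 µM) or ATP (3 mM). It was mixed 1:1 with 2× native sample buffer (0.6 M Tris-HCl pH 6.8, 20% glycerol, bromophenol blue), run on 10% native PAGE at 4 °C and silver-stained.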
SMILES,% Activity Trypsin [1] [%],% Activity Pronase [2] [%],% Activity Rce1p [3] [%],% Activity Ste24p [4] [%],Vmax [5] [nmol/min/mg],ability to stimulate IDE activity in presence of insulin [6],native PAGE mobility shift of IDE [7]
O=S(=O)(O)CCCc1cccc2ccccc12 [Compound 1],94.2 ± 0.3,100.9 ± 0.1,89.7 ± 3.8,97.2 ± 12.7,194.1 ± 5.85,retained their ability to stimulate IDE activity,–
Cn1ncc2c(NCCc3ccccc3)nc(Cl)nc21 [Compound 2],115.1 ± 3.9,89.2 ± 0.6,83.2 ± 3.4,93.0 ± 6.8,164.2 ± 6.4,–,–
O=S(=O)(O)c1cc(O)c2c(O)c(N=Nc3cccc4ccccc34)c(S(=O)(=O)O)cc2c1 [Compound 3],99.3 ± 2.2,103.8 ± 0.1,–,–,–,retained their ability to stimulate IDE activity,did not reveal a mobility shift
Nc1nc(SCc2ccccc2Cl)cc(C(=O)O)n1 [Compound 5],94.3 ± 5.4,–,101.2 ± 11.0,131.4 ± 18.8,127.8 ± 10.41,retained their ability to stimulate IDE activity,–
O=C(CCN1CC2CCC(CC2)C1)c1cccs1 [Compound 6],111.5 ± 2.8,104.4 ± 0.0,90.1 ± 1.0,98.6 ± 9.9,176.3 ± 7.35,–,noticeable shift
O=C(O)c1ccc(Oc2nc3ccccc3s2)cc1 [Compound 7],111.0 ± 1.2,104.3 ± 0.9,89.6 ± 2.4,92.8 ± 13.1,194.1 ± 13.81,retained their ability to stimulate IDE activity,–
O=[N+]([O-])/C=C/c1cc2ccccc2[nH]1 [Compound 8],101.8 ± 1.8,93.3 ± 1.8,–,89.2 ± 10.7,185.0 ± 9.73,–,noticeable shift
